Activity calls are given as the source filed them. The rule behind the calls is not given here.
Key:
[1] = Inhibition of protein A binding to horseradish peroxidase-conjugated human IgG in PBS solution by Protein A human IgG competitive ELISA
In short: (§1)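 Plate wells coated overnight at 4 °C with protein A (0.8 ug/well), washed with PBS, and blocked with 2% BSA for 1 h at 37 °C. Compound diluted in PBS or PBS–20% DMSO was added with HRP-conjugated human IgG and incubated 1 h at 37 °C. After washing, bound HRP-IgG was developed with ABTS for 20 min in the dark at room temperature and read at 405 nm. IC50 is the concentration inhibiting 50% binding.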

[2] = Inhibition of protein A binding to horseradish peroxidase-conjugated human IgG in 20% DMSO/PBS solution by Protein A human IgG competitive ELISA; in short: as §1
[3] = Inhibition of protein A binding to heat aggregated human IgG
[4] = target: T1, Low affinity immunoglobulin gamma Fc region receptor II-a (Homo sapiens, UniProt P12318); experiment: Inhibition of heat aggregated human IgG binding to human Fc-gamma-R2a
T1 sequence (P12318 whole entry): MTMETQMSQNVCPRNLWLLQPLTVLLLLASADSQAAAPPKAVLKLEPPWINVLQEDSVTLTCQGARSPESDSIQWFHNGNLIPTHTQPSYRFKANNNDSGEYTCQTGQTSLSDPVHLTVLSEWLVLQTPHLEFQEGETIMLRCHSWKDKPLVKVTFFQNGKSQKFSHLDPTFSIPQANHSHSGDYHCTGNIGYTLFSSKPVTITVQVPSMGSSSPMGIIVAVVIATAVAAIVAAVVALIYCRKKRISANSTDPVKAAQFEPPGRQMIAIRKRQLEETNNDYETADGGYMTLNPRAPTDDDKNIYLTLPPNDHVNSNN

[5] = target: Low affinity immunoglobulin gamma Fc region receptor III-B (Homo sapiens, UniProt O75015); experiment: Inhibition of heat aggregated human IgG binding to human Fc-gamma-R3b
Sequence of Low affinity immunoglobulin gamma Fc region receptor III-B (O75015 whole entry): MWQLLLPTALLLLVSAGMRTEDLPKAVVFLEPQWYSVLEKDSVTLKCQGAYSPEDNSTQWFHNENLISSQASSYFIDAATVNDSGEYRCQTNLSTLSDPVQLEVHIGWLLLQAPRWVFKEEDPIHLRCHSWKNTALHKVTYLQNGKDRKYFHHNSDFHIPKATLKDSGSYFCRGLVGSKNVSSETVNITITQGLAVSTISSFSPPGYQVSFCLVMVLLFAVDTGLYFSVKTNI

Mus musculus [6] = experiment: Reduction of anti-dsDNA antibody levels in NZB/NZW-F1 mouse systemic lupus erythematosus model at 50 mg/kg, iv administered once weekly starting from week 12 relative to untreated control; format: functional
In short: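 NZB/NZW F1 hybrid mice were given 50 mg/kg intravenously once weekly from week 12, against vehicle-treated controls. Serum anti-dsDNA autoantibodies were measured by a literature method, and total IgG was also monitored.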

Mus musculus [7] = experiment: Reduction of antibody immune complexes in NZB/NZW-F1 mouse systemic lupus erythematosus model at 50 mg/kg, iv administered once weekly starting from week 12 relative to untreated control; format: functional, organism-based; design: dose 50 mg/kg
Mus musculus [8] = experiment: Reduction of immune complex deposits in homozygous fas mutant MRL/lpr mouse systemic lupus erythematosus model at 50 mg/kg, iv administered once weekly for 5 consecutive weeks between 18 and 22 weeks by electron microscopy; format: functional, organism-based; design: dose 50 mg/kg
In short: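 MRL/lpr mice (homozygous fas mutation) received 50 mg/kg or vehicle intravenously once a week for 5 consecutive weeks, between weeks 18 and 22. Mice were then sacrificed, and immune complex deposition in kidney tissue was recorded by electron microscopy.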

Structure (SMILES) | IC50 ([1]; read-out: IC50) [nM] | also measured
Nc1cccc(Nc2nc(NCCO)nc(NCCc3ccc(Nc4nc(NCCc5ccc(F)cc5)nc(Nc5cccc(N)c5)n4)cc3)n2)c1 | 531 | –
Nc1cccc(Nc2nc(NCCO)nc(NCCc3ccc(Nc4nc(Nc5cccc(N)c5)nc(NC5CCNC5)n4)cc3)n2)c1 (stereo unspecified) | 233 | –
N=C(N)CCNc1nc(NCCO)nc(NCCc2ccc(Nc3nc(NCCO)nc(Nc4cccc(F)c4)n3)cc2)n1 | – | IC50 [1]: Not Active; IC50 [2]: Not Active
CS(=O)(=O)c1cccc(Nc2nc(NCCO)nc(Nc3ccc(CCNc4nc(NCCO)nc(Nc5cccc(N)c5)n4)cc3)n2)c1 | 243 | IC50 ([2]; read-out: IC50): 192 nM
Nc1cccc(Nc2nc(NCCO)nc(Nc3ccc(Nc4nc(NCCO)nc(Nc5cccc(N)c5)n4)cc3)n2)c1 | 157 | –
Nc1cccc(Nc2nc(NCCO)nc(NCCCCNc3nc(NCCO)nc(Nc4cccc(N)c4)n3)n2)c1 | 187 | –
Nc1cccc(Nc2nc(NCCO)nc(Nc3cccc(Nc4nc(NCCO)nc(Nc5cccc(N)c5)n4)c3)n2)c1 | 293 | –
CC(Nc1nc(NCCO)nc(Nc2cccc(N)c2)n1)c1ccc(Nc2nc(NCCO)nc(Nc3cccc(N)c3)n2)cc1 (stereo unspecified) | – | IC50 [1]: Not Active
OCCNc1nc(NCCc2ccc(Nc3nc(NCCO)nc(Nc4ccccc4F)n3)cc2)nc(Nc2ccccc2F)n1 | – | IC50 [1]: Not Active; IC50 [2]: Not Active
CN(C)c1ccc(CCNc2nc(Nc3ccc(CCNc4nc(NCCO)nc(Nc5cccc(N)c5)n4)cc3)nc(Nc3cccc(N)c3)n2)cc1 | 695 | –
Nc1cccc(Nc2nc(NCCO)nc(NCCc3ccc(Nc4nc(NCCc5ccccc5N)nc(Nc5cccc(N)c5)n4)cc3)n2)c1 | 185 | –
Nc1cccc(Nc2nc(NCCO)nc(NCCc3ccc(Nc4nc(NCCO)nc(Nc5ccc(Cl)cc5)n4)cc3)n2)c1 | 841 | IC50 ([2]; read-out: IC50): 893 nM
Nc1cccc(Nc2nc(NCCO)nc(NCCc3ccc(Nc4nc(NCCc5ccccc5)nc(Nc5cccc(N)c5)n4)cc3)n2)c1 | 449 | –
Nc1cccc(Nc2nc(NCCO)nc(NCCc3ccc(Nc4nc(NCCc5ccc(O)cc5)nc(Nc5cccc(N)c5)n4)cc3)n2)c1 | – | IC50 [1]: Not Active
NCCNc1nc(NCCO)nc(Nc2ccc(CCNc3nc(NCCO)nc(Nc4cccc(N)c4)n3)cc2)n1 | 410 | IC50 ([2]; read-out: IC50): 749 nM
Nc1cccc(Nc2nc(NCCO)nc(NCCc3cccc(Nc4nc(NCCO)nc(Nc5cccc(N)c5)n4)c3)n2)c1 | – | IC50 [1]: Not Active
Nc1cccc(Nc2nc(NCCO)nc(NCCc3ccc(Nc4nc(NCCO)nc(Nc5cccc(F)c5)n4)cc3)n2)c1 | 382 | IC50 ([2]; read-out: IC50): 209 nM
Nc1cccc(Nc2nc(NCCO)nc(NCCc3ccc(Nc4nc(NCCO)nc(Nc5ccc(F)cc5)n4)cc3)n2)c1 | 361 | IC50 ([2]; read-out: IC50): 204 nM
Nc1cccc(CNc2nc(Nc3ccc(CCNc4nc(NCCO)nc(Nc5cccc(N)c5)n4)cc3)nc(Nc3cccc(N)c3)n2)c1 | 141 | –

Now from value to compound, other results behind:

IC50 ([1]; read-out: IC50) [nM] | Structure (SMILES) | also measured
84 | Nc1cccc(Nc2nc(NCCO)nc(NCCc3ccc(Nc4nc(NCCO)nc(Nc5cccc(N)c5)n4)cc3)n2)c1 | IC50 ([2]; read-out: IC50): 144 nM
54 | Nc1ccc(CCNc2nc(Nc3ccc(CCNc4nc(NCCO)nc(Nc5cccc(N)c5)n4)cc3)nc(Nc3cccc(N)c3)n2)cc1 | IC50 [3]: 83 nM; IC50 [4]: 12000 nM; IC50 [5]: 57000 nM; fold change (FC) (Mus musculus [6]): 2; Activity (Mus musculus [7]): Active; Activity (Mus musculus [8]): Active
56 | Nc1cccc(Nc2nc(NCCO)nc(NCCc3ccc(Nc4nc(Nc5cccc(N)c5)nc(Nc5cccc(N)c5)n4)cc3)n2)c1 | –
89 | CN(C)c1nc(Nc2ccc(CCNc3nc(NCCO)nc(Nc4cccc(N)c4)n3)cc2)nc(Nc2cccc(N)c2)n1 | –
80 | Nc1cccc(Nc2nc(NCCO)nc(Nc3ccc4c(c3)CCN4c3nc(NCCO)nc(Nc4cccc(N)c4)n3)n2)c1 | –
70 | Nc1cccc(Nc2nc(NCCO)nc(NCCOCCNc3nc(NCCO)nc(Nc4cccc(N)c4)n3)n2)c1 | IC50 ([2]; read-out: IC50): 5190 nM
118 | Nc1cccc(Nc2nc(NCCO)nc(NCCc3ccc(Nc4nc(NCCc5cccc(O)c5)nc(Nc5cccc(N)c5)n4)cc3)n2)c1 | –
56 | Nc1cccc(Nc2nc(NCCO)nc(NCCCNc3nc(NCCO)nc(Nc4cccc(N)c4)n3)n2)c1 | –
59 | CN1CCN(c2nc(Nc3ccc(CCNc4nc(NCCO)nc(Nc5cccc(N)c5)n4)cc3)nc(Nc3cccc(N)c3)n2)CC1 | –
94 | Nc1cccc(Nc2nc(NCCO)nc(NCCc3ccc(Nc4nc(NCCO)nc(NCCO)n4)cc3)n2)c1 | IC50 ([2]; read-out: IC50): 81 nM
56 | Nc1cccc(Nc2nc(NCCO)nc(NCC(O)CNc3nc(NCCO)nc(Nc4cccc(N)c4)n3)n2)c1 | –
119 | Nc1cccc(CCNc2nc(Nc3ccc(CCNc4nc(NCCO)nc(Nc5cccc(N)c5)n4)cc3)nc(Nc3cccc(N)c3)n2)c1 | –
58 | Nc1cccc(Nc2nc(NCCO)nc(NCCNc3nc(NCCO)nc(Nc4cccc(N)c4)n3)n2)c1 | –
41 | CC(C)(CNc1nc(NCCO)nc(Nc2cccc(N)c2)n1)CNc1nc(NCCO)nc(Nc2cccc(N)c2)n1 | –
89 | CN(C)CCNc1nc(Nc2ccc(CCNc3nc(NCCO)nc(Nc4cccc(N)c4)n3)cc2)nc(Nc2cccc(N)c2)n1 | –
130 | Nc1cccc(Nc2nc(NCCO)nc(NCCc3ccc(Nc4nc(NCC(O)c5cccc(N)c5)nc(Nc5cccc(N)c5)n4)cc3)n2)c1 (stereo unspecified) | –
